Calls of active or inactive are those of the source.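 How the source made its calls, unless noted: active means GFP response above 150% of the DMSO level; inconclusive means fewer than 70 events counted for a yeast strain; inactive means the rest.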
What was measured:
[1] = RPL19A-GFP modulators, yeast TOR pathway, confirmation, cell-based, S. cerevisiae, flow cytometry, cherry picks, mother/daughter gates (AID 2270;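 active means GFP response below 50% of the DMSO control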); conditions: S. cerevisiae RPL19A-GFP strain, 3 h, at 10 µM, stronger effect = lower value, 100 = same GFP as DMSO wells
[2] = LAP4-GFP expression modulators in yeast, confirmation, cell-based, cherry picks, flow cytometry, mother/daughter gates (AID 2271;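 active means GFP response above 150% of the DMSO control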;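 further: ratio of sample to DMSO plate mean so 100% equals DMSO level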); conditions: S. cerevisiae LAP4-GFP strain, 3 h, at 10 µM, stronger effect = higher value, 100 means same as DMSO control
Method in brief: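 System: GFP-fusion yeast strain | Input: Yeast cells seeded at OD600 of 0.2 | Technique: HT flow cytometry, GFP fluorescence channel | Read-out: % GFP response vs DMSO | Dosing: Single test-compound dose, 10 µM final | Controls: Positive rapamycin (400 ng/mL), negative DMSO | Times: 3 h treatment at 30 °C with rotation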

[3] = modulators of MEP2-GFP levels in yeast, confirmation, S. cerevisiae, flow cytometry GFP, cherry picks (AID 2272;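 active means GFP response above 150% of the DMSO control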;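 further: ratio of well signal to plate DMSO mean so 100% equals DMSO level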); conditions: S. cerevisiae MEP2-GFP strain, 3 h, at 10 µM, stronger effect = higher value
[4] = AGP1-GFP expression modulators, hit retest, confirmation, cell-based, flow cytometry, S. cerevisiae, cherry picks (AID 2273);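 further: median GFP channel fluorescence over the whole cell population gate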; conditions: S. cerevisiae AGP1-GFP strain, 3 h, at 10 µM
[5] = modulators of CIT2-GFP expression in yeast, confirmation, S. cerevisiae, GFP fusion, cherry picks, mother/daughter gates (AID 2274); conditions: S. cerevisiae CIT2-GFP strain, flow cytometry, 3 h, at 10 µM, stronger effect = higher value
[6] = measured here: daughter cell gate
[7] = measured here: mother cell gate
[8] = measured here: daughter cell gate response
[9] = measured here: mother cell gate response

Structure (SMILES) | GFP response vs DMSO [1] | GFP response vs DMSO [1, 6] | GFP response vs DMSO [1, 7] | GFP response relative to DMSO [2] | GFP response relative to DMSO [2, 8] | GFP response relative to DMSO [2, 9] | GFP response vs DMSO [3] | GFP response, % of DMSO [4] | GFP response, % of DMSO [5] | GFP response, % of DMSO [5, 6] | GFP response, % of DMSO [5, 7]
COc1cccc2c1Oc1ncccc1N(C(=O)CCC(=O)NCc1ccccc1Cl)C2 | 95.6% (inactive) | 97.9% | 95.8% | 97% (inactive) | 97.5% | 96.2% | 99% (inactive) | 99.6% (inactive) | 103% (inactive) | 103% | 103%
Cc1cc(C)c(OCC(=O)Nc2nc(-c3ccccn3)cs2)c(C)c1 | 98.6% (inactive) | 98.3% | 98.8% | 121% (inactive) | 115% | 126% | 103% (inactive) | 95.8% (inactive) | 92.2% (inactive) | 95.2% | 88.8%
O=C(O)c1ccc(N/N=C/C(Br)=C/c2ccccc2)cc1 | 98.4% (inactive) | 97% | 96.7% | 131% (inactive) | 130% | 130% | 97.5% (inactive) | 94.7% (inactive) | 90.7% (inactive) | 92.7% | 85.1%
O=c1oc2cc(Oc3c([N+](=O)[O-])cc(C(F)(F)F)cc3[N+](=O)[O-])ccc2c2c1CCCC2 | 95.4% (inactive) | 90.7% | 86.8% | 246% (active) | 153% | 249% | 105% (inactive) | 108% (inactive) | 100% (inactive) | 97.4% | 94.4%
CCC(=O)Oc1oc(-c2ccccc2)nc1C=Nc1ccccc1OC | 102% (inactive) | 102% | 102% | 105% (inactive) | 94.4% | 108% | 95.2% (inactive) | 95.5% (inactive) | 90.3% (inactive) | 86.9% | 92.6%
CC(=O)c1ccc(N2CCN(C(=O)c3ccc(Br)cc3)CC2)c(F)c1 | 111% (inactive) | 95.4% | 110% | 160% (active) | 117% | 160% | 117% (inactive) | 115% (inactive) | 111% (inactive) | 88.1% | 104%
Cc1ccccc1Oc1ncnc2oc(-c3ccccc3)cc12 | 100% (inactive) | 98.9% | 101% | 96.7% (inactive) | 96% | 97.2% | 102% (inactive) | 97.2% (inactive) | 99.7% (inactive) | 99.1% | 96.1%
CCC(=O)Nc1nc(C)c(-c2csc(Nc3cccc(C(=O)O)c3)n2)s1 | 97.3% (inactive) | 97.8% | 97.3% | 85.8% (inactive) | 89.8% | 87.3% | 101% (inactive) | 94.8% (inactive) | 100% (inactive) | 101% | 100%
COCCNc1c(-c2ccc(O)cc2)nc2ccc(Cl)cn12 | 97.6% (inactive) | 97.4% | 97.7% | 99.2% (inactive) | 99.2% | 98.3% | 98.3% (inactive) | 93.1% (inactive) | 98.3% (inactive) | 99.1% | 97.3%
CC(C)(C)c1cc(C(c2cccnc2)N2CCN(CCO)CC2)cc(C(C)(C)C)c1O (configuration not stated) | 98.2% (inactive) | 108% | 91.3% | 151% (active) | 168% | 138% | 118% (inactive) | 94.3% (inactive) | 99.3% (inactive) | 126% | 82.8%
CCCc1[nH]nc2c1C(c1ccccc1OCC)C(C#N)=C(N)O2 (configuration not stated) | 98.4% (inactive) | 99.5% | 98% | 99.8% (inactive) | 98.7% | 101% | 100% (inactive) | 102% (inactive) | 99.1% (inactive) | 96.5% | 98.7%
O=C(OCc1cccc([N+](=O)[O-])c1)c1cnccn1 | 98.5% (inactive) | 99.5% | 97.1% | 102% (inactive) | 97.5% | 105% | 103% (inactive) | 97% (inactive) | 98.6% (inactive) | 101% | 96%
Cc1nonc1C(=O)N/N=C/c1ccc([N+](=O)[O-])o1 | 100% (inactive) | 101% | 101% | 111% (inactive) | 109% | 113% | 105% (inactive) | 106% (inactive) | 105% (inactive) | 105% | 104%
COc1ccccc1-c1noc(CCC(=O)Nc2cccc(C)c2)n1 | 99.9% (inactive) | 100% | 100% | 96.5% (inactive) | 96.5% | 96.5% | 97.5% (inactive) | 90.8% (inactive) | 95% (inactive) | 98.3% | 95.6%
O=C1C=C(c2ccccc2)C(=O)N1Nc1ccccc1 | 77.5% (inactive) | 88.3% | 64.5% | 124% (inactive) | 96% | 113% | 102% (inactive) | 78.4% (inactive) | 92.6% (inactive) | 95.4% | 78.3%
NC(=O)c1ccc(Oc2ccc(-c3nnco3)cc2)c([N+](=O)[O-])c1 | 98.4% (inactive) | 100% | 99.1% | 93.8% (inactive) | 95.6% | 94.2% | 100% (inactive) | 98.7% (inactive) | 110% (inactive) | 105% | 112%
CCOc1ccc(/C=C2\N=C(c3cccs3)OC2=O)cc1OC | 95% (inactive) | 95.2% | 93.9% | 98.2% (inactive) | 97.5% | 99.4% | 101% (inactive) | 94.5% (inactive) | 97.3% (inactive) | 95.6% | 98.1%
COc1ccc(-c2noc(CCCc3ccccc3)n2)cc1OC | 101% (inactive) | 98.7% | 100% | 96.2% (inactive) | 98.7% | 98.3% | 104% (inactive) | 104% (inactive) | 95.2% (inactive) | 94.8% | 96.6%
CC1=CCC(C(=O)O)C(C(=O)Nc2ccc(-c3nc4ccc(C)cc4s3)cc2)C1 (configuration not stated) | 99.2% (inactive) | 100% | 100% | 96.1% (inactive) | 96.6% | 96.2% | 98.8% (inactive) | 101% (inactive) | 112% (inactive) | 110% | 113%
Cc1ccc(NC(=O)CCCSc2nc3ccccc3[nH]2)cc1 | 99.6% (inactive) | 99.1% | 100% | 96.1% (inactive) | 98.2% | 98.2% | 98.8% (inactive) | 106% (inactive) | 113% (inactive) | 111% | 114%
C=CCOc1ccc(C(=O)/C=C2/C(=O)Nc3ccccc32)cc1 | 97.6% (inactive) | 93.6% | 97.2% | 113% (inactive) | 108% | 117% | 111% (inactive) | 112% (inactive) | 95.2% (inactive) | 93.2% | 93.4%
COc1ccc(C2=CC(=O)N(Nc3ccccc3)C2=O)cc1 | 102% (inactive) | 101% | 95.8% | 178% (active) | 170% | 172% | 107% (inactive) | 105% (inactive) | 99.1% (inactive) | 108% | 90.2%
COc1cccc(NC(=O)Nc2ccc3c(c2)nnn3C)c1 | 97.8% (inactive) | 98.1% | 96.9% | 103% (inactive) | 102% | 104% | 100% (inactive) | 97.2% (inactive) | 101% (inactive) | 103% | 101%
CCCN1CCN(C(=O)c2oc3ccccc3c2NC(=O)COc2ccc(OC)cc2)CC1 | 98.6% (inactive) | 100% | 99.8% | 95.4% (inactive) | 96% | 95.1% | 102% (inactive) | 98.1% (inactive) | 105% (inactive) | 106% | 106%
CN=C(NC)SC1CC(=O)N(c2ccccc2)C1=O (configuration not stated) | 99.3% (inactive) | 97.8% | 102% | 99.8% (inactive) | 98.7% | 103% | 97.8% (inactive) | 93.5% (inactive) | 92.6% (inactive) | 93.2% | 91.2%
Cc1c([N+](=O)[O-])cnc(Sc2ccccc2)c1[N+](=O)[O-] | 100% (inactive) | 96.9% | 98.9% | 124% (inactive) | 120% | 127% | 102% (inactive) | 97.6% (inactive) | 101% (inactive) | 101% | 99.7%
C/C(=N\NC(=O)c1cccc(Cl)c1)c1cccc(NC(=O)C(C)C)c1 | 96.2% (inactive) | 98.1% | 95.6% | 92.9% (inactive) | 94.4% | 92.3% | 103% (inactive) | 99.8% (inactive) | 100% (inactive) | 99.3% | 103%

Reference: PubChem BioAssay
